Laboratory results from PMC4885108 (Journal of medicinal chemistry, 2016).
Read-outs that look alike come from different tables or passages of the source. Each block holds one molecule with its values, some of them ahead of it.

Tests used:
E. faecalis 99 = details: vancomycin-resistant clinical isolate; ref 22 (Bouley et al.); cited from earlier work
S. oralis ATCC 9811 = details: ref 22 (Bouley et al.); cited from earlier work
[1] = Compound levels in plasma and uninfected thighs in the neutropenic thigh model; type: in vivo, mouse; details: for levels in plasma / levels in the thighs (uninfected): 24 h after infection (7 h after the last dose)
[2] = tested on: B. licheniformis ATCC 12759; details: ref 22 (Bouley et al.); cited from earlier work
MRSA NRS70 = assay: Mouse neutropenic thigh infection model; type: in vivo; details: thighs harvested at 24 h
S. pyogenes ATCC 49399 = details: ref 22 (Bouley et al.); cited from earlier work
S. aureus = assay: MBC determination, three strains of S. aureus together; type: cell-based
E. faecalis ATCC 29212 = details: quality control strain; ref 22 (Bouley et al.); cited from earlier work
B. cereus ATCC 13061 = details: ref 22 (Bouley et al.); cited from earlier work
red blood cells [3] = details: at 64 μg/mL; ref 22 (Bouley et al.); cited from earlier work
Fast PK studies = type: in vivo; details: mouse, plasma, iv
Procedure, shortened: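 Female ICR mice (n = 2 per time point) got one tail-vein iv injection of 5, 10 or 20 mg/kg in 25% DMSO/65% propylene glycol/10% water. Plasma was precipitated with acetonitrile containing internal standard, then run by UPLC-UV or MRM against 0–50 μg/mL calibration curves. AUC and CL came from noncompartmental analysis.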

red blood cells [4] = assay: Hemolysis assay; type: cell-based, human; details: at 64 μg/mL, Triton-X as positive control
Full PK study = type: in vivo, mouse; details: 10 mg/kg
S. aureus strains = assay: MIC, all S. aureus strains tested; type: cell-based; details: Staphylococcus aureus, read-out: MIC for all S. aureus strains tested
Procedure, shortened: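 CLSI broth microdilution: 2-fold serial compound dilutions in cation-adjusted Mueller–Hinton broth, set up in triplicate. Inoculum 5 × 10^5 CFU/mL.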

[5] = 20 mg/kg subcutaneously every 8 h
[6] = 10 mg/kg, fast PK AUC0–last, mice, single iv dose 10 mg/kg

Compound: N#Cc1ccc(/C=C/c2nc3ccccc3c(=O)n2-c2cccc(C(=O)O)c2)cc1 [Compound 2, (E)-3-(3-Carboxyphenyl)-2-(4-cyanostyryl)quinazolin-4(3H)-one]
MIC E. faecalis 99 (E. faecalis 99): >128 µg/mL
MIC S. oralis ATCC 9811 (S. oralis ATCC 9811): >128 µg/mL
levels in plasma ([1]; 20 mg/kg sc every 8 h): 1130 ± 1070 ng/mL
levels in the thighs (uninfected) ([1]; 20 mg/kg sc every 8 h): 24 ± 23 ng/mL
MIC B. licheniformis ATCC 12759 [2]: >128 µg/mL
lowering of the bacterial load compared to the negative control (MRSA NRS70; [5]): not able to achieve statistically significant efficacy
MIC S. pyogenes ATCC 49399 (S. pyogenes ATCC 49399): >128 µg/mL
fold difference between MIC and MBC (S. aureus): > 4 fold
MIC E. faecalis ATCC 29212 (E. faecalis ATCC 29212): >128 µg/mL
MIC B. cereus ATCC 13061 (B. cereus ATCC 13061): >128 µg/mL
hemolysis (red blood cells [3]): <1%

Compound: O=c1c2ccccc2nc(/C=C/c2ccc(F)cc2)n1-c1cccc(O)c1 [Compound 5, (E)-3-(3-Hydroxyphenyl)-2-(4-fluorostyryl)quinazolin-4(3H)-one]
clearance (Fast PK studies; 5 mg/kg): 11 mL/min/kg
clearance at 8 h (Fast PK studies; 5 mg/kg): 10.7 mL/min/kg
hemolysis (red blood cells [4]): no significant hemolytic activity

Compound: N#Cc1ccc(/C=C/c2nc3ccccc3c(=O)n2-c2cccc(O)c2)cc1 [Compound 15, (E)-3-(3-Hydroxyphenyl)-2-(4-cyanostyryl)quinazolin-4(3H)-one]
AUC(0-t) (Fast PK studies; 5 mg/kg): 450 ng·h/mL
clearance at 8 h (Fast PK studies; 5 mg/kg): 186 mL/min/kg

Compound: C#Cc1ccc(/C=C/c2nc3ccccc3c(=O)n2-c2cccc(C(=O)O)c2)cc1 [Compound 27, (E)-3-(3-Carboxyphenyl)-2-(4-ethynylstyryl)quinazolin-4(3H)-one]
clearance (Fast PK studies; 10 mg/kg): 6.4 mL/min/kg
AUC(0-t) (Full PK study; ICR, mouse, plasma, iv): 25700 ng·h/mL
clearance (Full PK study; ICR, mouse, plasma, iv): 6.4 mL/min/kg
volume of distribution (Vd), fold higher than compound 2 (Full PK study; mice, iv): 10 fold
Cmax after po administration, fold higher than compound 2 (Full PK study; mice, po): 2 fold
MIC (S. aureus strains): ≤ 0.5 µg/mL
levels in plasma ([1]; 20 mg/kg sc every 8 h): 2430 ± 1640 ng/mL
levels in the thighs (uninfected) ([1]; 20 mg/kg sc every 8 h): 220 ± 170 ng/mL
levels in thighs, fold higher than compound 2 ([1]; 24 h after infection, 20 mg/kg sc every 8 h): 9 fold
lowering of the bacterial load compared to the negative control (MRSA NRS70; [5]): statistically significant lowering of the bacterial load
fold difference between MIC and MBC (S. aureus): > 4 fold

Compound: O=C(O)c1cccc(-n2c(/C=C/c3ccc(F)cc3)nc3ccccc3c2=O)c1 [Compound 30, (E)-3-(3-Carboxyphenyl)-2-(4-fluorostyryl)quinazolin-4(3H)-one]
clearance at 8 h (Fast PK studies; 20 mg/kg): 7.8 mL/min/kg

Compound: CC(=O)Nc1cccc(-n2c(/C=C/c3ccc(F)cc3)nc3ccccc3c2=O)c1 [Compound 42, (E)-3-(3-Acetamidophenyl)-2-(4-fluorostyryl)quinazolin-4(3H)-one]
clearance (Fast PK studies; 10 mg/kg): 88 mL/min/kg
AUC(0-t) (Fast PK studies; [6]): 4730 ng·h/mL

Compound: CS(=O)(=O)Nc1cccc(-n2c(/C=C/c3ccc(F)cc3)nc3ccccc3c2=O)c1 [Compound 43, (E)-3-(3-Methylsulfonamidophenyl)-2-(4-fluorostyryl)-quinazolin-4(3H)-one]
clearance (Fast PK studies; 10 mg/kg): 28 mL/min/kg
AUC(0-t) (Fast PK studies; [6]): 13700 ng·h/mL

Compound: N#Cc1ccc(/C=C/c2nc3ccccc3c(=O)n2-c2cccc(N)c2)cc1 [Compound 50, (E)-3-(3-Aminophenyl)-2-(4-cyanostyryl)quinazolin-4(3H)-one]
clearance at 8 h (Fast PK studies; 10 mg/kg): 25 mL/min/kg
hemolysis (red blood cells [4]): some hemolysis

Compound: CC(=O)Nc1cccc(-n2c(/C=C/c3ccc(C#N)cc3)nc3ccccc3c2=O)c1 [Compound 52, (E)-3-(3-Acetamidophenyl)-2-(4-cyanostyryl)quinazolin-4(3H)-one]
clearance at 8 h (Fast PK studies; 5 mg/kg): 131 mL/min/kg

Compound: CC(=O)NCc1cccc(-n2c(/C=C/c3ccc(C#N)cc3)nc3ccccc3c2=O)c1 [Compound 53, (E)-3-(3-(Acetamidomethyl)phenyl)-2-(4-cyanostyryl)-quinazolin-4(3H)-one]
clearance at 8 h (Fast PK studies; 10 mg/kg): 35 mL/min/kg

Compound: CS(=O)(=O)Nc1cccc(-n2c(/C=C/c3ccc(C#N)cc3)nc3ccccc3c2=O)c1 [Compound 54, (E)-3-(3-Methylsulfonamidophenyl)-2-(4-cyanostyryl)-quinazolin-4(3H)-one]
clearance at 8 h (Fast PK studies; 5 mg/kg): 162 mL/min/kg

Compound: N#Cc1ccc(/C=C/c2nc3ccccc3c(=O)n2-c2cccc(C(=O)NCCO)c2)cc1 [Compound 57, (E)-3-(3-(2-Hydroxyethyl)carbomylphenyl)-2-(4-cyanostyryl)quinazolin-4(3H)-one]
clearance at 8 h (Fast PK studies; 10 mg/kg): 29 mL/min/kg

levels in plasma ([1]; 10 mg/kg sc every 8 h): not quantifiable
levels in the thighs (uninfected) ([1]; 10 mg/kg sc every 8 h): not quantifiable
Compound: CC(=O)NC[C@H]1CN(c2ccc(N3CCOCC3)c(F)c2)C(=O)O1 [linezolid, reference compound]
lowering of the bacterial load compared to the negative control (MRSA NRS70; 10 mg/kg subcutaneously every 8 h): statistically significant lowering of the bacterial load
